Legend:
[1] = target: Human immunodeficiency virus type 1 reverse transcriptase (Human immunodeficiency virus 1, UniProt Q72547); test: Inhibitory concentration against HIV-1 reverse transcriptase in scintillation proximity assay
How it was run: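 Recombinant purified HIV-1 RT (2 nM) with 39 nM 50-mer RNA template annealed to biotinylated 17-mer DNA primer; 75 nM dATP, dCTP, dGTP and [3H]TTP. Buffer 50 mM Tris-HCl pH 8.0, 80 mM KCl, 10 mM MgCl2, 10 mM DTT, 0.012% CHAPS. Enzyme, template-primer and inhibitor (90 μM–0.01 nM) preincubated 15 min at 37 °C; reaction 10 min at 37 °C, EDTA stop, streptavidin scintillant beads, scintillation counting.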

MOLT-4 = test: Tested for cytotoxicity in Molt-4 cells by XTT assay; format: functional, cell-based; conditions: Homo sapiens
How it was run: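 Molt-4 cells plated at 3×10^4 cells/well with compound; on day 7 XTT conversion to formazan measured, with trypan blue microscopic examination also used; IC50 derived.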

[2] = system: Human immunodeficiency virus 1; test: Anti-HIV activity against HIV-1 in Molt-4 cells using 7-day infective assay; format: functional, organism-based; conditions: Human immunodeficiency virus 1, MOLT-4, 168 h
How it was run: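 Molt-4 cells (3×10^4) infected with 50 tissue culture infectious doses of HIV-1; compound added day 0, cultures refed days 1 and 4 with medium containing compound at initial concentration. On day 7 cells spun down and supernatant RT quantified by microassay; IC50 from RT quantitation.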

[3] = target: Human immunodeficiency virus type 1 reverse transcriptase (Human immunodeficiency virus 1, UniProt Q72547, Y181C); test: Inhibitory concentration against HIV-1 reverse transcriptase mutant (Tyr-181 to Cys)
How it was run: (§1)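 Scintillation proximity assay for RNA-dependent DNA polymerase activity of recombinant purified RT. The template is a 50-mer RNA annealed at its 5'-end to a biotinylated 17-mer DNA primer. Buffer is 50 mM Tris-HCl pH 8.0 with 80 mM KCl, 10 mM MgCl2, 10 mM DTT and 0.012% CHAPS. Final levels are 2 nM RT, 39 nM template-primer, 75 nM each dATP/dCTP/dGTP/[3H]TTP, and inhibitor serially diluted over 90 μM–0.01 nM. RT, template-primer and inhibitor are preincubated 15 min at 37 °C. The reaction runs 10 min at 37 °C and is stopped with EDTA. Incorporated label is captured on streptavidin scintillant beads and counted to give IC50.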

[4] = Selectivity index is the ratio of cytotoxicity in Molt-4 cells and anti-HIV- IC50; format: functional
How it was run: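 Selectivity index = cytotoxicity IC50 (XTT, Molt-4, day 7) divided by anti-HIV IC50 (RT quantitation in supernatant 7 days after HIV-1 infection of Molt-4 cells).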

[5] = target: Human immunodeficiency virus type 1 reverse transcriptase (Human immunodeficiency virus 1, UniProt Q72547, Y181L); test: Inhibitory concentration against HIV-1 reverse transcriptase mutant (Tyr-181 to Leu); how it was run: as §1

| Compound | IC50 [1] [µM] | IC50 (MOLT-4) [µM] | other results |
| --- | --- | --- | --- |
| C[C@H]1[C@H](O)c2c(c3c(c4c(-c5ccccc5)cc(=O)oc24)OC(C)(C)C=C3)O[C@@H]1C | 0.038 | 55 | IC50 [2]: 1.4 µM; IC50 [3]: 0.16 µM; Selectivity index [4]: 39; IC50 [5]: 0.41 µM |
| CC(C)=CCN1Cc2cc(Cl)cc3[nH]c(=S)n(c23)C[C@@H]1C | 0.7 | 19 | IC50 [2]: 0.19 µM; Selectivity index [4]: 100 |
| CC1[C@H](O)c2c(c3c(c4c(-c5ccccc5)cc(=O)oc24)O[C@@H]2[C@H]3C2(C)C)O[C@@H]1C (single isomer, unassigned) | > 100 | – | – |
| C[C@@H]1[C@@H](C)Oc2c3c(c4c(-c5ccccc5)cc(=O)oc4c2[C@@H]1O)OC(C)(C)C=C3 | 0.13 | 25 | IC50 [2]: 1.6 µM; Selectivity index [4]: 16 |
| CC1[C@H](O)c2c(c3c(c4c(-c5ccccc5)cc(=O)oc24)O[C@H]2[C@@H]3C2(C)C)O[C@@H]1C (single isomer, unassigned) | 70 | – | – |
| C[C@H]1[C@@H](C)Oc2c3c(c4c(-c5ccccc5)cc(=O)oc4c2[C@@H]1O)OC(C)(C)C=C3 | 11 | 15 | – |
| CC1=Cc2c(c3c(c4c(-c5ccccc5)cc(=O)oc24)OC(C)(C)C=C3)O[C@@H]1C | 9 | – | – |
| C[C@@H]1[C@H](O)c2c(c3c(c4c(-c5ccccc5)cc(=O)oc24)OC(C)(C)C=C3)O[C@@H]1C | 30 | 33 | – |

Continued, in another order:

| IC50 [1] [µM] | Compound | IC50 (MOLT-4) [µM] | other results |
| --- | --- | --- | --- |
| 0.72 | CC(=O)O[C@@H]1c2c(c3c(c4c(-c5ccccc5)cc(=O)oc24)OC(C)(C)C=C3)O[C@H](C)[C@H]1C | – | – |
| > 100 | C[C@@H]1C(=O)c2c(O)c(/C(=C\C(=O)O)c3ccccc3)c3c(c2O[C@@H]1C)C=CC(C)(C)O3 | – | – |
| > 100 | C[C@H]1Oc2c3c(c(/C(=C\C(=O)O)c4ccccc4)c(O)c2C(=O)[C@@H]1C)OC(C)(C)C=C3 | – | – |
| 46 | C[C@@H]1[C@H](C(=O)c2ccc(Br)cc2)c2c(c3c(c4c(-c5ccccc5)cc(=O)oc24)OC(C)(C)C=C3)O[C@@H]1C | – | – |
| > 100 | CC(=O)O[C@H]1c2c(c3c(c4c(-c5ccccc5)cc(=O)oc24)OC(C)(C)C=C3)O[C@H](C)[C@H]1C | – | – |
| 100 | C[C@@H]1C(=O)c2c(c3c(c4c(-c5ccccc5)cc(=O)oc24)OC(C)(C)C=C3)O[C@@H]1C | 6.2 | – |
| 10 | C[C@H]1Oc2c3c(c4c(-c5ccccc5)cc(=O)oc4c2C(=O)[C@@H]1C)OC(C)(C)C=C3 | 18 | – |
